Experimental data: ChEMBL document CHEMBL3616369, “N-O-Isopropyl Sulfonamido-Based Hydroxamates as Matrix Metalloproteinase Inhibitors: Hit Selection and in Vivo Antiangiogenic Activity” (J Med Chem, 2015)
Activity calls are given as the source filed them. No cut-off for these calls is given here.

Columns and labels:
[1] = biological target: T1, 72 kDa type IV collagenase (Homo sapiens, UniProt P08253); experiment: Inhibition of MMP2 gelatinase activity in human HUVEC at 0.001 to 10 uM by gel zymography
Summary of the method: (§1)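 Gelatin zymography on 10% polyacrylamide gels with 0.1% gelatin and SDS, samples unheated. Gels renatured 30 min at room temperature. Either untreated-HUVEC conditioned medium run and gel lane slices developed overnight at 37 °C in developing buffer containing inhibitor, or medium from inhibitor-treated HUVEC developed overnight without inhibitor. Coomassie stained; bands quantified by densitometry.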
Target sequence in this assay (P08253 110-660 limits assumed): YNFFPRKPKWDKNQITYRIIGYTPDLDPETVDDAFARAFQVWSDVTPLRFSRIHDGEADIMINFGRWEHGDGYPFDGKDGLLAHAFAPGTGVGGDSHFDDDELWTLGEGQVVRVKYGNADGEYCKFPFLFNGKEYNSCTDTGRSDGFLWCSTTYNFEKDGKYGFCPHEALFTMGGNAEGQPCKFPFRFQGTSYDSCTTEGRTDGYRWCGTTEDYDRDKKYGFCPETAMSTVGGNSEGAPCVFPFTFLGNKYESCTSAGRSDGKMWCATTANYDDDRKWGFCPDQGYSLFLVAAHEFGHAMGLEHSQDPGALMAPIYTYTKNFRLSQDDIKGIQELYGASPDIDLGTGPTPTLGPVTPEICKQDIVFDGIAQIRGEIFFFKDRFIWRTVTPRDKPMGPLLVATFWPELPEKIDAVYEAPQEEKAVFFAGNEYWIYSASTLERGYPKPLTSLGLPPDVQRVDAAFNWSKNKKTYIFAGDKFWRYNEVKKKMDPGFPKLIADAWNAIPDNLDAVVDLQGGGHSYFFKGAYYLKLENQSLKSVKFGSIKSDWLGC

[2] = biological target: T2, Matrix metalloproteinase-9 (Homo sapiens, UniProt P14780); experiment: Inhibition of recombinant human activated-MMP9 using Mca-Lys-Pro-Leu-Gly-Leu-Dap(Dnp)-Ala-Arg-NH2 as fluorogenic substrate incubated for 4 hrs followed by substrate addition measured every 10 secs for 20 mins by fluorometric assay
T2 sequence (P14780 whole entry): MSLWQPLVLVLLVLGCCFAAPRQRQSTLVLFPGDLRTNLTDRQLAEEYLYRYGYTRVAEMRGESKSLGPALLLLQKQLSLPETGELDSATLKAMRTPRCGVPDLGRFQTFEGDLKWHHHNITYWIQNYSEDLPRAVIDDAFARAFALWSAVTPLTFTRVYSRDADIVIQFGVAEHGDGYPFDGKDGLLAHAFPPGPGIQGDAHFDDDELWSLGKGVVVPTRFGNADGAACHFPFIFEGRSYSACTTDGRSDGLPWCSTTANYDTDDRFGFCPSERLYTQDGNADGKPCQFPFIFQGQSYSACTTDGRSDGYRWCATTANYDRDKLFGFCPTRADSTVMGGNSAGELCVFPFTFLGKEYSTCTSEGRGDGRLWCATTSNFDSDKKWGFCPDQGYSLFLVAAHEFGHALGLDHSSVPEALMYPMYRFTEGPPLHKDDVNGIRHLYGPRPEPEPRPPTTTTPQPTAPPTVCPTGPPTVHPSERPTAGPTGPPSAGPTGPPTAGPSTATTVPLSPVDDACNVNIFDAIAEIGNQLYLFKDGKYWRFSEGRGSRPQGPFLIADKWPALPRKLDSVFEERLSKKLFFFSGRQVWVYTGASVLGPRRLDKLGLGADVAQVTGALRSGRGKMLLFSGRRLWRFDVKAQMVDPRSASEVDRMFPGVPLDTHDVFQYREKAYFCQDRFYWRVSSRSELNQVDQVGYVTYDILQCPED
Summary of the method: (§2)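 Recombinant human MMPs. Pro-forms activated with APMA: MMP-2 2 mM 1 h, MMP-9 1 mM 1 h, MMP-1 2 mM 2 h, MMP-13 1 mM 35 min, all 37 °C. MMP-3 activated with trypsin 4.4 µg/mL 30 min, then soybean trypsin inhibitor. Final enzyme 0.5 (MMP-2), 1.3 (MMP-9), 1.0 (MMP-14cd), 2.0 (MMP-1), 0.66 (MMP-13), 5 nM (MMP-3). Preincubated with inhibitor 4 h at 25 °C in Tris 50 mM pH 7.5, NaCl 150 mM, CaCl2 10 mM, Brij 35 0.05%, DMSO 1%. Substrate 2 µM final; fluorescence (ex 325/em 395 nm) every 10 s for 20 min. IC50 from vi/vo = 1/(1+[I]/IC50).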

Interstitial collagenase = biological target: T3, Interstitial collagenase (Homo sapiens, UniProt P03956); experiment: Inhibition of recombinant human activated-MMP1 using Mca-Lys-Pro-Leu-Gly-Leu-Dap(Dnp)-Ala-Arg-NH2 as fluorogenic substrate incubated for 4 hrs followed by substrate addition measured every 10 secs for 20 mins by fluorometric assay; summary of the method: as §2
T3 sequence (P03956 whole entry): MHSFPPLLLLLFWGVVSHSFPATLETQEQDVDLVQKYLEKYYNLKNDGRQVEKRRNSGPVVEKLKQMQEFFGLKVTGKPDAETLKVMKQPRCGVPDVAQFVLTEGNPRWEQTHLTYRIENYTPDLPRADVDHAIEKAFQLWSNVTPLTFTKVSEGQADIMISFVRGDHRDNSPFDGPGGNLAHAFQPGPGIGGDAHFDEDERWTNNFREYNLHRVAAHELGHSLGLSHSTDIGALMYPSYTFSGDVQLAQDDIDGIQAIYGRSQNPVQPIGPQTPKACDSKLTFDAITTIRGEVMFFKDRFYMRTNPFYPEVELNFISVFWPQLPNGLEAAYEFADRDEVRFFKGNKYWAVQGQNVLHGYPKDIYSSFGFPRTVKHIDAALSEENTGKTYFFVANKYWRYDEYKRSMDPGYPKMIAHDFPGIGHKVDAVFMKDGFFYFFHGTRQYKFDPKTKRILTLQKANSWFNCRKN

[3] = biological target: Matrix metalloproteinase-14 (Homo sapiens, UniProt P50281); experiment: Inhibition of recombinant human catalytic domain MMP14 using Mca-Lys-Pro-Leu-Gly-Leu-Dap(Dnp)-Ala-Arg-NH2 as fluorogenic substrate incubated for 4 hrs followed by substrate addition measured every 10 secs for 20 mins by fluorometric assay; summary of the method: as §2
[4] = biological target: T1, 72 kDa type IV collagenase; experiment: Inhibition of recombinant human activated-MMP2 using Mca-Lys-Pro-Leu-Gly-Leu-Dap(Dnp)-Ala-Arg-NH2 as fluorogenic substrate incubated for 4 hrs followed by substrate addition measured every 10 secs for 20 mins by fluorometric assay; summary of the method: as §2
Target sequence in this assay (P08253 whole entry): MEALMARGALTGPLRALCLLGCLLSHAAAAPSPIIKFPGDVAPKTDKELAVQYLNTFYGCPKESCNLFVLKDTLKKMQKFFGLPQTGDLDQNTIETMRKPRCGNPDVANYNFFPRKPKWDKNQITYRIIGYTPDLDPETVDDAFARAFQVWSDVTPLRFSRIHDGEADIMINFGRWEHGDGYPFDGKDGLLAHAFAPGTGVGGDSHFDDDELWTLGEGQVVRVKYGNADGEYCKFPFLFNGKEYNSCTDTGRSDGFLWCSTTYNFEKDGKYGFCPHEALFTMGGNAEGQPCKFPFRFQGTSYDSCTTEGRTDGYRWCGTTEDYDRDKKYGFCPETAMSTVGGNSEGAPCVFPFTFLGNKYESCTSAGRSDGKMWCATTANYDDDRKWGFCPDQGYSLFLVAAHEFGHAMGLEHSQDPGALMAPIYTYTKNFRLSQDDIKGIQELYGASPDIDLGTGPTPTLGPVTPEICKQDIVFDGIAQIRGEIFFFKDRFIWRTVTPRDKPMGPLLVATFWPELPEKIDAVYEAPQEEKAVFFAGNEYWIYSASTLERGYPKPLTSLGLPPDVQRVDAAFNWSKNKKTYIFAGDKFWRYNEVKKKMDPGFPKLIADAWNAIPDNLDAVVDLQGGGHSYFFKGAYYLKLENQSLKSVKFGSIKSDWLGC

HUVEC [5] = experiment: Inhibition of FBS-induced cell invasion in human HUVEC at 0.001 to10 uM after overnight incubation using modified Boyden chambers; assay type: functional, cell-based
Summary of the method: (§3)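 Modified Boyden chamber. HUVEC (5x10^4), PBS-washed, in serum-free medium with or without inhibitor in upper compartment; 10% FBS or serum-free medium below. 8 µm polycarbonate filters coated with collagen 50 µg/mL (migration, 6 h) or matrigel 1 mg/mL (invasion, overnight). Cells on lower surface ethanol-fixed, stained, counted blind in eight fields. Three experiments in duplicate; one-way ANOVA.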

HUVEC [6] = experiment: Inhibition of FBS-induced capillary-like network organization in human HUVEC at 0.001 to 10 uM after 6 hrs by matrigel assay; assay type: functional, cell-based
Summary of the method: (§4)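 Matrigel (10 mg/mL) polymerized 1 h at 37 °C. HUVEC (50x10^4/well) in complete medium with 10% FBS, with or without inhibitor at various concentrations, layered on top. After 6 h, capillary-like organization imaged by inverted microscope; mesh number counted as tubulogenic efficiency.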

HUVEC [7] = experiment: Inhibition of cell migration in human HUVEC at 0.001 to 10 uM after 6 hrs using modified Boyden chambers; assay type: functional, cell-based; summary of the method: as §3
HUVEC [8] = experiment: Inhibition of PMA-stimulated MMP2 mRNA expression in human HUVEC after 24 hrs by QT-PCR analysis; assay type: functional, cell-based
Summary of the method: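 HUVEC starved, PMA pre-treated (30 nM, 3 h), then exposed to inhibitor for 24 h before RNA extraction. Real-time PCR with SYBR Green, 45 cycles (95 °C 10 s, 60 °C 15 s, 72 °C 15 s), with melting-curve check.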

HUVEC [9] = experiment: Inhibition of PMA-stimulated MMP2 protein expression in human HUVEC after 24 hrs by Western blot analysis relative to control; assay type: functional
Summary of the method: (§5)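 HUVEC (2x10^6) seeded, attached one day, starved 6 h in serum-free medium with 2% BSA. Pre-treated 3 h with 30 nM PMA, then exposed to inhibitor (10 µM) or DMSO vehicle for 24 h. Conditioned media and cell proteins collected. Equal protein on 10% SDS-PAGE, PVDF blot, milk block, anti-MMP-2, MMP-9 and β-actin antibodies, HRP/ECL detection.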

Collagenase 3 = Collagenase 3 (Homo sapiens, UniProt P45452); experiment: Inhibition of recombinant human activated-MMP13 using Mca-Lys-Pro-Leu-Gly-Leu-Dap(Dnp)-Ala-Arg-NH2 as fluorogenic substrate incubated for 4 hrs followed by substrate addition measured every 10 secs for 20 mins by fluorometric assay; summary of the method: as §2
[10] = biological target: T2, Matrix metalloproteinase-9; experiment: Inhibition of MMP9 gelatinase activity in human HUVEC at 0.001 to 10 uM by gel zymography; summary of the method: as §1
HUVEC [11] = experiment: Inhibition of FBS-induced network efficiency of human HUVEC assessed as reduction of number of meshes at 0.001 to 10 uM after 6 hrs by matrigel assay; assay type: functional, cell-based; summary of the method: as §4
Stromelysin-1 = Stromelysin-1 (Homo sapiens, UniProt P08254); experiment: Inhibition of recombinant human activated-MMP3 using Mca-Lys-Pro-Leu-Gly-Leu-Dap(Dnp)-Ala-Arg-NH2 as fluorogenic substrate incubated for 4 hrs followed by substrate addition measured every 10 secs for 20 mins by fluorometric assay; summary of the method: as §2
Chain of Stromelysin-1 (P08254 whole entry): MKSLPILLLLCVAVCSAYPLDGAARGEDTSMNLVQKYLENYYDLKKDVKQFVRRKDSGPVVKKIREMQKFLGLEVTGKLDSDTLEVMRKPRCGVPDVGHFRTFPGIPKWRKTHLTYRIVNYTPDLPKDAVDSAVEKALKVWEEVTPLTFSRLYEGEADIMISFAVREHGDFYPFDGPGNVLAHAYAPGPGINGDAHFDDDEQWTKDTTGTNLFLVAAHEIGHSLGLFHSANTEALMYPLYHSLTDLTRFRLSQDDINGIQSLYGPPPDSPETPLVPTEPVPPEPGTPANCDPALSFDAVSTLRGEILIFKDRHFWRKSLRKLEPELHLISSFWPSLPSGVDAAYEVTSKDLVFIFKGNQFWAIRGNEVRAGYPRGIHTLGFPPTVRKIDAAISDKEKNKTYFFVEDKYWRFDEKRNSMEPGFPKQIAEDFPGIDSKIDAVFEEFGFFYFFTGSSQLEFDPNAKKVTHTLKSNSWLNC

U-87 MG = experiment: Antiinvasive activity in human U87MG cells after 24 hrs by Transwell matrigel assay; assay type: functional, U-87MG ATCC
HUVEC [12] = experiment: Inhibition of FBS-induced cell invasion in human HUVEC at 0.001 uM after overnight incubation using modified Boyden chambers; assay type: functional, cell-based; summary of the method: as §3
Mus musculus [13] = species on record: Mus musculus; experiment: Antiangiogenic activity in C57/BL6 mouse matrigel sponge assay model assessed as reduction of VEGF-A, TNFalpha and heparin-induced number of CD45-/CD31+ cells treated in plugs by flow cytometry; assay type: functional, organism-based
Summary of the method: (§6)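 Matrigel (0.6 mL final) with VTH mix (VEGF-A 100 ng/mL, TNF-α 2 ng/mL, heparin 25 UI/mL), with or without inhibitor at 0.1-1-10 µM, injected s.c. into flanks of male C57/BL6 mice; some groups also given 0.1-1-10 µM i.p. at day 0; 8 mice/group. Plugs recovered after four days. Read-outs: hemoglobin by Drabkin reagent; collagenase IV digest, flow cytometry for CD31+ cells within CD45−CD3− gate. Mean ± SEM.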

[14] = biological target: T2, Matrix metalloproteinase-9; experiment: Inhibition of MMP9 in HUVEC assessed as suppression of protein production at 10 uM after 24 hrs by Western blot analysis; summary of the method: as §5
[15] = biological target: T1, 72 kDa type IV collagenase; experiment: Inhibition of MMP2 in HUVEC assessed as suppression of protein production at 10 uM after 24 hrs by Western blot analysis; summary of the method: as §5
Target sequence in this assay (P08253 110-660 limits assumed): as the sequence (P08253 110-660 limits assumed) above

[16] = biological target: T1, 72 kDa type IV collagenase; experiment: Inhibition of MMP2 gelatinase activity in human HUVEC at 0.001 uM by gel zymography; summary of the method: as §1
Target sequence in this assay (P08253 110-660 limits assumed): as above

[17] = Induction of apoptosis in human HUVEC assessed as cell viability at 0.001 to 10 uM after 18 hrs using Annexin-V and 7-amino-actinomycin-D staining by flow fluorocytometry analysis; assay type: cell-based; settings: HUVEC cells, read-out: Activity
Summary of the method: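 HUVEC (1x10^5) plated in six-well plates, adhered overnight. Treated in growth medium with inhibitor (10 nM–10 µM) or hydrogen peroxide (100–200 µM) overnight. Stained 15 min at room temperature in the dark with FITC-Annexin V and 7-AAD in HEPES/NaCl/CaCl2 binding buffer pH 7.4. Analysed by flow cytometry.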

[18] = biological target: T2, Matrix metalloproteinase-9; experiment: Inhibition of MMP9 gelatinase activity in human HUVEC by gel zymography; summary of the method: as §1
[19] = biological target: T2, Matrix metalloproteinase-9; experiment: Inhibition of MMP9 gelatinase activity in human HUVEC at 0.001 uM by gel zymography; summary of the method: as §1
[20] = biological target: T2, Matrix metalloproteinase-9; experiment: Inhibition of MMP9 in HUVEC assessed as suppression of protein release at 10 uM after 24 hrs by Western blot analysis; summary of the method: as §5
HUVEC [21] = experiment: Cytotoxicity against human HUVEC assessed as reduction of cell growth at 0.001 to 10 uM after 24 to 96 hrs by MTT assay; assay type: cell-based; settings: in the assay text read “0.01 to 10 uM” for “0.001 to 10 uM”
Summary of the method: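 HUVEC (passages 3–6) seeded at 1000/well in complete medium. After adhesion, fresh medium with or without inhibitor, 10 nM–10 µM. Incubated 24, 48, 72 and 96 h; MTT absorbance read at 570 nm.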

Mus musculus [22] = experiment: Antiangiogenic activity in ip dosed C57/BL6 mouse matrigel sponge assay model assessed as reduction of VEGF-A, TNFalpha and heparin-induced number of CD45-/CD31+ cells after 4 days by flow cytometry; assay type: functional, organism-based; summary of the method: as §6
[23] = biological target: T1, 72 kDa type IV collagenase; experiment: Inhibition of MMP2 gelatinase activity in human HUVEC by gel zymography; summary of the method: as §1
Target sequence in this assay (P08253 110-660 limits assumed): as above

[24] = biological target: T1, 72 kDa type IV collagenase; experiment: Inhibition of MMP2 in HUVEC assessed as suppression of protein release at 10 uM after 24 hrs by Western blot analysis; summary of the method: as §5
Target sequence in this assay (P08253 110-660 limits assumed): as above

HUVEC [25] = experiment: Inhibition of FBS-induced cell invasion in human HUVEC after overnight incubation using modified Boyden chambers; assay type: functional, cell-based; summary of the method: as §3
HUVEC [26] = experiment: Inhibition of FBS-induced cell morphogenesis in human HUVEC after 6 hrs by matrigel assay; assay type: functional, cell-based; summary of the method: as §4
HUVEC [27] = experiment: Inhibition of cell migration in human HUVEC after 6 hrs using modified Boyden chambers; assay type: functional, cell-based; summary of the method: as §3
Mus musculus [28] = experiment: Antiangiogenic activity in C57/BL6 mouse matrigel sponge assay model assessed as reduction of VEGF-A, TNFalpha and heparin-induced hemoglobin content at 0.1 to 10 uM, sc; assay type: functional, organism-based; summary of the method: as §6

CC(=O)NCC[C@H](C(=O)NO)N(OC(C)C)S(=O)(=O)c1ccccc1
inhibition [1]: inactive | IC50 [2]: 3900 nM | IC50 (Interstitial collagenase): 26000 nM | IC50 [3]: 5500 nM | IC50 [4]: 590 nM | inhibition (HUVEC [5]): inactive | inhibition (HUVEC [6]): inactive | inhibition (HUVEC [7]): inactive | inhibition (HUVEC [8]): inactive | fold change (FC) (HUVEC [9]): 0.9 | IC50 (Collagenase 3): 1800 nM | inhibition [10]: inactive | inhibition (HUVEC [11]): inactive

CC(=O)NCC[C@H](C(=O)NO)N(OC(C)C)S(=O)(=O)c1ccc(-c2ccccc2)cc1
IC50 (Stromelysin-1): 47 nM | IC50 [2]: 6.5 nM | IC50 (Interstitial collagenase): 280 nM

CC(C)ON([C@@H](C(=O)NO)C(C)C)S(=O)(=O)c1ccc(-c2ccccc2)cc1
Activity (U-87 MG): 48%

COc1ccc(-c2ccc(S(=O)(=O)N(OC(C)C)[C@H](CCN3C(=O)c4ccccc4C3=O)C(=O)NO)cc2)cc1
inhibition (HUVEC [12]): Active | inhibition (Mus musculus [13]): Dose-dependent effect | inhibition [14]: Active | IC50 (Stromelysin-1): 105 nM | IC50 [2]: 0.43 nM | inhibition [15]: Active | inhibition [16]: Active | IC50 (Interstitial collagenase): 200 nM | viability at 18 h, up to 10 µM [17]: 85% | inhibition [18]: Dose-dependent effect | inhibition [19]: Active | inhibition (HUVEC [6]): Active | inhibition [20]: Active | Activity (HUVEC [21]): Non-toxic | inhibition (Mus musculus [22]): Dose-dependent effect | inhibition (HUVEC [7]): Active | inhibition [23]: Dose-dependent effect | inhibition [24]: Active | inhibition (HUVEC [8]): Active | inhibition (HUVEC [25]): Dose-dependent effect | inhibition (HUVEC [26]): Dose-dependent effect | inhibition (HUVEC [27]): Dose-dependent effect | fold change (FC) (HUVEC [9]): 0.6 | inhibition (HUVEC [11]): Active | inhibition (Mus musculus [28]): Active
